Results on five compounds are retold here after ChEMBL document CHEMBL1124514, “Synthesis and antiviral activity of the nucleotide analogue (S)-1-[3-hydroxy-2-(phosphonylmethoxy)propyl]cytosine” (1989).

Holding throughout (assay type): functional
The test system of experiment [1] is Human alphaherpesvirus 1. As to the kind of experiment: Antiviral activity of the compound, determined by plaque-reduction assay against thymidine kinase deficient Herpes simplex virus type 1, Z826 strain in Vero cells. The note with it: Human alphaherpesvirus 1, Vero; read-out: ID50 (the source's name). Summed up: (§1)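 Plaque reduction: confluent monolayers (Vero for HSV, MRC-5 for HCMV) infected with 30-50 PFU in PBS, 1 h adsorption, then compound dilutions in EMEM with 10% fetal bovine serum; 48 h at 37 °C, 5% CO2; fixed, Carbol fuchsin stained, plaques counted. ID50 = concentration reducing plaque number by 50% versus virus control.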

A further experiment deals with Human betaherpesvirus 5. The experiment in a line: Antiviral activity determined by plaque-reduction assay against Human cytomegalovirus, AD-169 strain in MRC-5 cells. To be noted: Human betaherpesvirus 5, MRC5; read-out: ID50 (the source's name). Summed up: as §1
The subject of experiment [2] is Human alphaherpesvirus 2. As to the kind of experiment: Antiviral activity determined by plaque-reduction assay against Herpes simplex virus type 2, G strain in Vero cells. To be noted: Human alphaherpesvirus 2, Vero; read-out: ID50 (the source's name). Summed up: as §1
Experiment [3] relates to Human alphaherpesvirus 1. As to the kind of experiment: Antiviral activity of the compound, determined by plaque-reduction assay against Herpes simplex virus (HSV) type 1, BW5 strain in Vero cells. The note with it: Human alphaherpesvirus 1, Vero; read-out: ID50 (the source's name). Summed up: as §1
For experiment [4], the system named is Human alphaherpesvirus 1. The experiment in a line: In vitro antiviral activity of the compound, determined by plaque-reduction assay against Herpes simplex virus (HSV) type 1, BW5 strain in Vero cells. The note with it: Human alphaherpesvirus 1, Vero; read-out: ID50 (the source's name). Summed up:
as §1

The species named for experiment [5] is Cavia porcellus. As to the kind of experiment: Mean of severity score obtained from five different individuals at 5% ACV.
Experiment [6] is filed under the species Cavia porcellus. The experiment in a line: Total score of lesion formation in HSV-1 cutaneous infection in guinea pig at 5% ACV.
Experiment [7] relates to Mus musculus. The experiment in a line: Percentage survival of mice after intraperitoneal administration of compound at 200 mg/kg per day in experiment 2; survival/ tested =7/9. To be noted: ip. In short, it runs like this: (§2)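 Female Swiss mice (16–18 g) infected ip with (2-6) × 10^2 PFU HSV 1 HL-34, randomized into groups of 10. Ip dosing started 3 h postinfection, twice daily for 5 consecutive days; vehicle 0.2% carboxymethylcellulose with 0.2% Tween 80 in water. Mortality followed 21 days; survival by Fisher's exact test, mean survival time by Gehan-Wilcoxon.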

Experiment [8] has as its system Mus musculus. The experiment in a line: Percentage survival of mice after intraperitoneal administration of compound at 200 mg/kg per day in experiment 1; survival/ tested =3/4. To be noted: ip.
Experiment [9] is filed under the species Cavia porcellus. The experiment in a line: Duration of time of lesion formation in HSV-1 cutaneous infection in guinea pig at 5%ACV.
In experiment [10] the test system is Mus musculus. The experiment in a line: Percentage survival of mice after intraperitoneal administration of compound at 100 mg/kg per day in experiment 1; survival/ tested =7/10. To be noted: ip. In short, it runs like this: as §2
Experiment [11] is filed under the species Cavia porcellus. The experiment in a line: Duration of time of healing period in HSV-1 cutaneous infection in guinea pig at 5%ACV.
In experiment [12] the test system is Human alphaherpesvirus 2. The experiment in a line: In vitro antiviral activity determined by plaque-reduction assay against Herpes simplex virus type 2, G strain in Vero cells. To be noted: Human alphaherpesvirus 2, Vero; read-out: ID50 (the source's name). Summed up:
as §1

Experiment [13] deals with Human alphaherpesvirus 1. The experiment in a line: In vitro antiviral activity of the compound, determined by plaque-reduction assay against thymidine kinase deficient Herpes simplex virus type 1, Z826 strain in Vero cells. The note with it: Human alphaherpesvirus 1, Vero; read-out: ID50 (the source's name). Summed up: as §1
The species entered for experiment [14] is Cavia porcellus. As to the kind of experiment: Total score of healing period in HSV-1 cutaneous infection in guinea pig at 5% ACV.
The subject of experiment [15] is Mus musculus. The experiment in a line: Percentage survival of mice after intraperitoneal administration of compound at 50 mg/kg per day in experiment 1; survival/ tested =5/10. The note with it: ip. In short, it runs like this:
as §2

The subject of experiment [16] is Mus musculus. As to the kind of experiment: Mean survival time of mice was determined after intraperitoneal administration of compound at 0.1 mg/kg per day in experiment 2. In short, it runs like this:
as §2

For experiment [17], the system named is Mus musculus. As to the kind of experiment: Mean survival time of mice was determined after intraperitoneal administration of compound at 10 mg/kg per day in experiment 2. In short, it runs like this:
as §2

For experiment [18], the species on record is Cavia porcellus. As to the kind of experiment: Mean of severity score obtained from five different individuals at 1% HPMPC.
For experiment [19], the species on record is Cavia porcellus. The experiment in a line: Total score of healing period in HSV-1 cutaneous infection in guinea pig 1%HPMPC.
Experiment [20] concerns Mus musculus. The experiment in a line: Percentage survival of mice after intraperitoneal administration of compound at 10 mg/kg per day in experiment 1; survival/ tested =10/10. The note with it: ip. Summed up: as §2
The species entered for experiment [21] is Cavia porcellus. The experiment in a line: Duration of time of healing period in HSV-1 cutaneous infection in guinea pig at 5% HPMPC.
Experiment [22] is filed under the species Cavia porcellus. As to the kind of experiment: Total score of lesion formation in HSV-1 cutaneous infection in guinea pig at 0.1% HPMPC.
Experiment [23] relates to Mus musculus. The experiment in a line: Percentage survival of mice after intraperitoneal administration of compound at 0.1 mg/kg per day in experiment 2; survival/ tested =5/10. To be noted: ip. Summed up: as §2
Experiment [24] deals with Mus musculus. As to the kind of experiment: Mean survival time of mice was determined after intraperitoneal administration of compound at 100 mg/kg per day in experiment 1. Summed up: as §2
Experiment [25] concerns Mus musculus. As to the kind of experiment: Percentage survival of mice after intraperitoneal administration of compound at 100 mg/kg per day in experiment 1; survival/ tested =10/10. To be noted: ip. Summed up:
as §2

For experiment [26], the species on record is Cavia porcellus. The experiment in a line: Duration of time of healing period in HSV-1 cutaneous infection in guinea pig at 0.1% HPMPC.
For experiment [27], the species on record is Cavia porcellus. As to the kind of experiment: Total score of lesion formation in HSV-1 cutaneous infection in guinea pig at 5% HPMPC.
The species named for experiment [28] is Cavia porcellus. As to the kind of experiment: Duration of time of lesion formation in HSV-1 cutaneous infection in guinea pig at 5% HPMPC.
The species named for experiment [29] is Cavia porcellus. The experiment in a line: Duration of time of healing period in HSV-1 cutaneous infection in guinea pig at 1% HPMPC.
The test system of experiment [30] is Mus musculus. The experiment in a line: Mean survival time of mice was determined after intraperitoneal administration of compound at 10 mg/kg per day in experiment 1. Summed up:
as §2

Experiment [31] concerns Mus musculus. The experiment in a line: Mean survival time of mice was determined after intraperitoneal administration of compound at 200 mg/kg per day in experiment 1. Summed up: as §2
For experiment [32], the system named is Mus musculus. The experiment in a line: Mean survival time of mice was determined after intraperitoneal administration of compound at 1 mg/kg per day in experiment 2. In short, it runs like this:
as §2

The species named for experiment [33] is Cavia porcellus. The experiment in a line: Duration of time of lesion formation in HSV-1 cutaneous infection in guinea pig at 1% HPMPC.
In experiment [34] the test system is Mus musculus. The experiment in a line: Percentage survival of mice after intraperitoneal administration of compound at 200 mg/kg per day in experiment 1; survival/ tested =10/10. To be noted: ip. In short, it runs like this:
as §2

The species entered for experiment [35] is Cavia porcellus. The experiment in a line: Total score of healing period in HSV-1 cutaneous infection in guinea pig at 5% HPMPC.
For experiment [36], the system named is Mus musculus. The experiment in a line: Percentage survival of mice after intraperitoneal administration of compound at 10 mg/kg per day in experiment 2; survival/ tested =10/10. The note with it: ip. Summed up: as §2
The species named for experiment [37] is Cavia porcellus. The experiment in a line: Duration of time of lesion formation in HSV-1 cutaneous infection in guinea pig at 0.1% HPMPC.
The species entered for experiment [38] is Cavia porcellus. The experiment in a line: Mean of severity score obtained from five different individuals at 0.1% HPMPC.
In experiment [39] the test system is Mus musculus. The experiment in a line: Percentage survival of mice after intraperitoneal administration of compound at 1 mg/kg per day in experiment 2; survival/ tested =9/10. To be noted: ip. Summed up: as §2
For experiment [40], the species on record is Cavia porcellus. As to the kind of experiment: Total score of healing period in HSV-1 cutaneous infection in guinea pig at 0.1% HPMPC.
Experiment [41] is filed under the species Cavia porcellus. The experiment in a line: Total score of lesion formation in HSV-1 cutaneous infection in guinea pig at 1% HPMPC.
Experiment [42] is filed under the species Cavia porcellus. The experiment in a line: Mean of severity score obtained from five different individuals at 5% HPMPC.

Converted amounts (≈) assume the structure as drawn. Where only a bound is given, the exact number is not on record here.

`Nc1ncnc2c1ncn2C[C@@H](CO)OCP(=O)(O)O`: the IC50 came out at 3.2 µg/mL (≈ 10.6 µM) with Human alphaherpesvirus 1 [1], 0.27 µg/mL (≈ 0.89 µM) in the experiment with Human betaherpesvirus 5, 25.2 µg/mL (≈ 83.1 µM) with Human alphaherpesvirus 2 [2] and 9.3 µg/mL (≈ 30.7 µM) with Human alphaherpesvirus 1 [3].
Consider `Nc1ccn(CCOCP(=O)(O)O)c(=O)n1`, for which the IC50 in the experiment with Human betaherpesvirus 5 is greater than 2.7 µg/mL; with Human alphaherpesvirus 2 [2], greater than 100 µg/mL; in the experiment on Human alphaherpesvirus 1 [3], greater than 100 µg/mL.
Regarding `Nc1nc2c(ncn2COCCO)c(=O)[nH]1` [ACYCLOVIR], the IC50 is 0.5 µg/mL (≈ 2.22 µM) in the experiment with Human alphaherpesvirus 1 [4], 0.3 µg/mL (≈ 1.33 µM) with Human alphaherpesvirus 2 [12] and 4.3 µg/mL (≈ 19.1 µM) in the experiment on Human alphaherpesvirus 1 [13]. Besides, in the experiment listed under Cavia porcellus [5], the Severity mean is recorded as 2.4. Besides, the Total score in the experiment listed under Cavia porcellus [6] was determined as 14; in the experiment filed under Cavia porcellus [14] it was 60.4. Further, the survival at 200 mg/kg/day in the experiment on Mus musculus [7] is 78%; with Mus musculus [8], 75%. For the same compound, the Duration time in the experiment listed under Cavia porcellus [9] is 5.4; in the experiment listed under Cavia porcellus [11] it was 4.2. The survival at 100 mg/kg/day in the experiment with Mus musculus [10] came out at 70%. In the experiment with Mus musculus [15], this compound returned a survival at 50 mg/kg/day of 50%.
As to `Nc1ccn(C[C@@H](CO)OCP(=O)(O)O)c(=O)n1.O.O` [CIDOFOVIR], the Mean survival time with Mus musculus [16] was 14.9 days; in the experiment on Mus musculus [17], 21 days; in the experiment on Mus musculus [24], 21 days; in the experiment with Mus musculus [30], 21 days; in the experiment with Mus musculus [31], 21 days; with Mus musculus [32], 19.7 days. Moreover, the Severity mean in the experiment filed under Cavia porcellus [18] was 1; in the experiment listed under Cavia porcellus [38] it was 1.4; in the experiment filed under Cavia porcellus [42], 0.8. Besides, the Total score in the experiment filed under Cavia porcellus [19] worked out at 75; in the experiment filed under Cavia porcellus [22], 8.2; in the experiment listed under Cavia porcellus [27] it was 3; in the experiment listed under Cavia porcellus [35], 85.4; in the experiment listed under Cavia porcellus [40], 72.8; in the experiment listed under Cavia porcellus [41], 7. Further, the survival at 10 mg/kg/day in the experiment with Mus musculus [20] and with Mus musculus [36] was 100% each time. Moreover, the Duration time in the experiment filed under Cavia porcellus [21] worked out at 4.2; in the experiment filed under Cavia porcellus [26], 4.4; in the experiment filed under Cavia porcellus [28], 2.2; in the experiment filed under Cavia porcellus [29] it was 3.8; in the experiment filed under Cavia porcellus [33], 3.8; in the experiment listed under Cavia porcellus [37], 3.8. In addition, the survival at 0.1 mg/kg/day with Mus musculus [23] came to 50%. Also, the survival at 100 mg/kg/day in the experiment on Mus musculus [25] came out at 100%. The IC50 in the experiment with Human alphaherpesvirus 1 [1] was found to be 0.7 µg/mL; with Human betaherpesvirus 5 it was 0.22 µg/mL; with Human alphaherpesvirus 2 [2], 2.3 µg/mL; with Human alphaherpesvirus 1 [3] it was 5.4 µg/mL. In the experiment on Mus musculus [34], this compound had a survival at 200 mg/kg/day of 100%. In the experiment on Mus musculus [39], this compound returned a survival at 1 mg/kg/day of 90%.
Take `Nc1nc2c(ncn2COC(CO)CO)c(=O)[nH]1` [GANCICLOVIR]: the IC50 in the experiment on Human alphaherpesvirus 1 [1] is greater than 10 µg/mL; in the experiment on Human betaherpesvirus 5, 1.8 µg/mL (≈ 7.05 µM); in the experiment with Human alphaherpesvirus 2 [2], 0.94 µg/mL (≈ 3.68 µM); in the experiment with Human alphaherpesvirus 1 [3], 0.23 µg/mL (≈ 0.901 µM).
